Legend:
[1] = tested on: WM-115; test: Cytotoxicity against human WM115 cells after 46 hrs by MTT assay; format: functional, cell-based; conditions: WM-115, 46 h
Outline: (§1)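 MTT read-out of survival in cells treated with test compound and compared with untreated control cells. IC50 is the concentration that lowers the surviving cell fraction to 50% of control. Values are means (μM) ± standard deviation from 3 experiments, each run in quintuple. Cancer-line IC50s were compared with normal-cell (HUVEC) IC50s by unpaired t-test.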

[2] = Lipophilicity, log P of the compound by HPLC analysis; format: physicochemical
[3] = tested on: NALM-6; test: Cytotoxicity against human NALM6 cells after 46 hrs by MTT assay; format: functional, cell-based; conditions: NALM-6, 46 h; outline: as §1
[4] = tested on: HUVEC; test: Cytotoxicity against HUVEC after 46 hrs by MTT assay; format: cell-based; conditions: Homo sapiens; outline: as §1
[5] = tested on: HL-60; test: Cytotoxicity against human HL60 cells after 46 hrs by MTT assay; format: functional, cell-based; conditions: HL-60, 46 h; outline: as §1

logP [2] | Compound | IC50 [1] | IC50 [3] | IC50 [4] | IC50 [5]
3.1 | O=C1/C(=C/c2ccc(O)cc2)COc2ccccc21 | 69 µM | 32.3 µM |  | 5.7 µM
3.33 | O=c1c(Cc2ccc(O)cc2)coc2ccccc12 | 57.2 µM | 49.8 µM |  | 46.7 µM
3.5 | O=C1/C(=C/c2ccccc2)C(c2ccccc2)Oc2ccc(O)cc21 (stereo unspecified) | 44.5 µM | 8.7 µM |  | 5.8 µM
2.92 | O=C1/C(=C\c2ccc(O)cc2)COc2ccccc21 | 12.1 µM | 466 µM |  | 6.5 µM
3.93 | O=c1c(Cc2ccc([N+](=O)[O-])cc2)coc2ccccc12 | 6.1 µM | 5 µM | 5.4 µM | 2.4 µM
3.58 | N#Cc1ccc(Cc2coc3ccccc3c2=O)cc1 | 6.3 µM | 4.8 µM |  | 3.8 µM
4.02 | O=c1c(Cc2ccc(F)cc2)coc2ccccc12 | 53.2 µM | 8.2 µM |  | 19.1 µM
3.31 | O=c1c(Cc2cccc(O)c2)coc2ccccc12 | 17.6 µM | 7.3 µM |  | 6.3 µM

More lines, now with the values behind:

Compound | logP [2] | IC50 [1] | IC50 [3] | IC50 [4] | IC50 [5]
O=C1/C(=C/c2ccncc2)C(c2ccccc2)Oc2ccccc21 (stereo unspecified) | 2.98 | 6.3 µM | 1.6 µM | 5.77 µM | 0.9 µM
O=C1/C(=C\c2ccncc2)C(c2ccccc2)Oc2ccccc21 (stereo unspecified) | 2.85 | 4.6 µM | 0.7 µM | 5.14 µM | 1.1 µM
O=C1/C(=C/c2ccccc2)COc2ccccc21 | 3.07 | 53.7 µM | 6.2 µM |  | 5.4 µM
O=C1/C(=C\c2ccccc2)C(c2ccccc2)Oc2ccccc21 (stereo unspecified) | 3.9 | 52.6 µM | > 1000 µM |  | 27.3 µM
O=C1/C(=C/c2ccccc2)C(c2ccccc2)Oc2ccccc21 (stereo unspecified) | 3.9 | 59.4 µM | 29.5 µM |  | 33.3 µM
O=C1/C(=C\c2ccccc2)C(c2ccccc2)Oc2ccc(O)cc21 (stereo unspecified) | 3.45 | 9.1 µM | 58.8 µM |  | 7.3 µM
Cc1ccc(/C=C2\C(=O)c3ccccc3OC2c2ccccc2)cc1 (stereo unspecified) | 4.39 | 57 µM | > 1000 µM |  | 40.8 µM
Cc1ccc(/C=C2/C(=O)c3ccccc3OC2c2ccccc2)cc1 (stereo unspecified) | 4.36 | 60.1 µM | 51.4 µM |  | 40.9 µM
O=C1/C(=C\c2ccc(Cl)cc2)C(c2ccccc2)Oc2ccccc21 (stereo unspecified) | 4.53 | 27.4 µM | > 1000 µM |  | > 1000 µM
O=C1/C(=C/c2ccc(Cl)cc2)C(c2ccccc2)Oc2ccccc21 (stereo unspecified) | 4.46 | 52 µM | 7.4 µM |  | 5.8 µM
O=C1/C(=C\c2ccc(Br)cc2)C(c2ccccc2)Oc2ccccc21 (stereo unspecified) | 4.71 | 32.6 µM | > 1000 µM | 29.1 µM | > 1000 µM
O=C1/C(=C/c2ccc(Br)cc2)C(c2ccccc2)Oc2ccccc21 (stereo unspecified) | 4.46 | 25.9 µM | 6.9 µM | 7.23 µM | 5.7 µM
O=C1/C(=C\c2ccccc2)COc2ccccc21 | 2.89 | 13.5 µM | 5.5 µM |  | 6.7 µM
O=C1CCOc2ccccc21 [CHROMANONE] |  | > 1000 µM | 674 µM |  | 677 µM
O=C1CC(c2ccccc2)Oc2ccccc21 (stereo unspecified) [FLAVANONE] |  | 71.2 µM | 57.6 µM |  | 51.1 µM
O=C1C[C@@H](c2ccc(O)cc2)Oc2cc(O)cc(O)c21 [NARINGENIN] |  | 525 µM | 426 µM |  | 414 µM
O=c1c(O)c(-c2ccc(O)c(O)c2)oc2cc(O)cc(O)c12 [QUERCETIN] |  | 178 µM | 77.1 µM |  | 58 µM

Reference: ChEMBL document CHEMBL2401718, “Structure-cytotoxic activity relationship of 3-arylideneflavanone and chromanone (E,Z isomers) and 3-arylflavones” (Bioorg Med Chem Lett, 2013)
